Laboratory results published in the EternaBench riboswitch data.

System: MS2 coat protein
Test: apparent Kd, MS2 coat protein; higher = weaker binding; RNA-MaP array; FMN 200 µM where present
How it was run: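 Each design was made on Illumina sequencing-chip clusters by stalled E. coli RNA polymerase and titrated with SNAP-549-labelled MS2 coat protein from 0.7 or 1.5 nM, doubling to 3 µM, in the absence and then the presence of constant ligand. The buffer was 100 mM Tris-HCl pH 7.5, 80 mM KCl, 4 mM MgCl2, BSA, DTT, yeast tRNA and Tween-20. The apparent Kd is the median of filtered per-cluster fits of binding curves, with green signal normalised to red-channel RNA signal and control-cluster median Fmax.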

[1] = designed as: OFF switch for flavin mononucleotide, no ligand
[2] = ligand present: flavin mononucleotide, designed as: OFF switch for flavin mononucleotide
[3] = designed as: ON switch for flavin mononucleotide, no ligand
[4] = ligand present: flavin mononucleotide, designed as: ON switch for flavin mononucleotide

Sequence	apparent Kd [1]	apparent Kd [2]	apparent Kd [3]	apparent Kd [4]
UUGAGGUCAGGAUAUGCAUGGCGGGACUUGCGUCGUGGCGUGCAGAAGGGACAUGAGGAUCACCCAUGUGGAGC	75.2 nM	211 nM	–	–
AUCCUACAUGAGGAUCACCCAUGUGAGGCCUCAAUAGGAUAUGCGUGUGCCUUGGCGCAUGCAGAAGGAUUGAAGC	–	–	363 nM	52.5 nM
AAUAACAGAGGAUAUACUAUUUUAUGUGUUUGUUAUUUUAAACAUGAGGAUCACCCAUGUAGAAGGCUGAGUAA	26.7 nM	26.9 nM	–	–
UUUGUACAUGAGGAUCACCCAUGUCAGGAUAUGUCAUCGCCGUCCGACGGCCGGCGUCACAGAAGGGACAUGCA	27.8 nM	78.1 nM	–	–
AUGUUAGGAGGAUAUCGAUUUCAGGACAUGAGGAUCACCCAUGUACUAAAAGUCGUGGUUCGAGAAGGCCUAACUU	17.5 nM	23.5 nM	–	–
GUAUAUAUUACAUGAGGAUCACCCAUGUCAGAACGGGUAAUCAGAAGGUAUUAUUAGAGAAAGGGUAAGGAUAUGAUUAUAUAU	–	–	605 nM	224 nM
GGUACCAUCACAGGAUAUGCUUUCCUUUGGGAAGCAGAAGGGUGUAACAUGAGGAUCACCCAUGUGGUGCCCGGGCGUGAGCCC	–	–	120 nM	15.9 nM
GGUAAGAUGCAGAAGGUGUUAGCUAGAGCUACGACAUGAGGAUCACCCAUGUACUAGAAACAGUACAAGGAUAUGCAUCUUACG	–	–	19.1 nM	6.5 nM
AUAUCUUGUCAAGGAUAUGUUGUAUUGAUCUGAAAACAUGAGGAUCACCCAUGUAUACGGUGGGAACAGAAGGUGAAUGUAGAA	532 nM	674 nM	–	–
AUAGAAGUCUAGAAGGACCUAGCUGUAUACCAUCAGGUAUAUACGCUAGGUAGGAUAUGGGACAUGAGGAUCACCCAUGUGUUG	–	–	48 nM	22.6 nM
CUUUUGUGAGGAUAUCAGUAGUAAUAUAAUAGUAUUACUACUGAGAAGGCACAUGAGGAUCACCCAUGUUCCUC	27.4 nM	50.3 nM	–	–
CAGUACUGAGGAUAUACAUGAGGAUCACCCAUGUGGUCCAGCUAGGAAACUAGCACGUGUAGAAGGCAGUACUG	36.1 nM	56.5 nM	–	–
UGUUGUUCAGGAUAUGGUGUGUUAUACAUGAGGAUCACCCAUGUGGGUCCUGGUUUGGCCUCAGAAGGGAAUGUUG	750 nM	537 nM	–	–
AGCGCCAUCGUGAGAUGGCGUAUUACAUGAGGAUCACCCAUGUAGGAUAUCGAUUGCUUUGCAGUCGAGAAGGGCAUGUCCUAG	35.8 nM	42.7 nM	–	–
UGUCGGAGCAGAGGAUAUUACAUGAGGAUCACCCAUGUAUGAACCAAUAGCUAGAAACAGCAAUGUAAGAAGGCUGCUCCGACA	8.97 nM	113 nM	–	–
AAUGAGCAGUAGAAGGCAUGUCUACGGACAUGAGGAUCACCCAUGUUGUGAAUCCGAAAGGAGCGUGAGGAUAUACUGCUCUAA	–	–	85.6 nM	18.8 nM
AUGAAGAAUUAAGGAUAUUGAUUACAUAUGUUUAACAUGAGGAUCACCCAUGUGGGUUGCGGUAUCGAGAAGGUAAAUUAAAAG	–	–	198 nM	178 nM
CCAGAUAUGUGAGGAUAUAGAGUGGAAUACACUCUAGAAGGUAUGUGAGAACAUGAGGAUCACCCAUGUCAUUGAUUAUCUGGA	–	–	24.7 nM	24.6 nM
AAAAAAAAAAUGCAGGAUAUGGGAAAAAAAACAUGAGGAUCACCCAUGUAAAAAAAAAAAAAAAACUAGAAGGGUAAAAAAAAAAA	–	–	80.2 nM	62.3 nM
GUAGGAAUCACAGGAUAUGCAUGCGCCGCUUCGAUCUACAUGAGGAUCACCCAUGUGUGGUCCGUGUAGAAGGGUGUUUGCUAC	–	–	80.8 nM	34.7 nM
GGUACUCAAAGAGUACCAAUACGAACAUGAGGAUCACCCAUGUAGGAUAUGCUCAAAACGGAGUAGCAGAAGGACAUGUGCCUA	12.7 nM	32.2 nM	–	–
CUUCAUUGUUGAGGAUAUAAUUAUAGGAUGUAGUUAGAAGGCGAACAUGAGGAUCACCCAUGUCAGGCAUGGAGACCCUUGACC	519 nM	624 nM	–	–
GACGGAUGUAUAGGAUAUGCUGAGGAAUACUCAGCAGAAGGAUACAUGAGGAUCACCCAUGUAACCGUCAAUAAUAAUAAUAAU	15.7 nM	29.9 nM	–	–
GCAGCAAUUUAAAACAUGAGGAUCACCCAUGUCGAGUGUUAUGAGGAUAUGCAUCGGAUGAAGAUGCAGAAGGCAUUGUGCUGC	–	–	6.32 nM	6.72 nM
UUCAUCGAUGAAGGAUAUCUAUGUCCAACAUGAGGAUCACCCAUGUUGAGGAUUACCUAUGUGUAGGAGAAGGUCAAUAUAACU	–	–	7.02 nM	6.28 nM
CGCUAAGAGAACGAUACGAAUAGACAUGAGGAUCACCCAUGUAGAAGGACAACGGAAUAAACGUUGUAGGAUAUACAUUUAGCG	17.4 nM	45.3 nM	–	–
UUUAAUUUAAUUAAGAUCACAUGAGGAUCACCCAUGUAAUUAUAGGAUAUCAGCUCGUUUAGAGCUGAGAAGGAUAAUUACAUA	78.9 nM	53.4 nM	–	–
CAGAAGUCAGGAUAUGCAUGGCGGGACUUGCGUCGUGGCGUGCAGAAGGGACAUGAGGAUCACCCAUGUAAAGU	53.5 nM	69.7 nM	–	–

Sequence	apparent Kd [1]	apparent Kd [2]	apparent Kd [3]	apparent Kd [4]
UGAUAGGACACAGGAUAUACGUGCUAGAGAUACUAGCAAAAUUUCCUCACAUGAGGAUCACCCAUGUAGAAGGGUGUCCUAUCU	10.3 nM	135 nM	–	–
GCACGACAUGUAGGAUAUCGAGCGCCGGGCGCUCGAGAAGGACAUGAGGAUCACCCAUGUAUUCUGAGUGACCGAGGUCGUGCA	53.9 nM	557 nM	–	–
UCGUAUACACAAGGAUAUCAAUGAUUUGUGGAUCCUACAUGAGGAUCACCCAUGUUUUUAUAUUUUGAGAAGGUGUAGUGUCUU	–	–	417 nM	608 nM
AGACUUGCAGGAUAUACAUGAGGAUCACCCAUGUAUGUAAACUUAUGCGGUGUGACCUGUAGAAGGGUAGGCGU	21.1 nM	24.2 nM	–	–
CUGAGCUUAGGAUAUACGUGUUGAUCUGAUCUCGACCUAUUACAUGAGGAUCACCCAUGUAGAAGGGAGCCGGA	17.6 nM	19.3 nM	–	–
CAUCUACAGGGAGGAUAUACAUGAGGAUCACCCAUGUCAUCAUACGAUCUUUCUUUUGUAUGAGUGUAGAAGGCCCAACUACCA	15.2 nM	15.2 nM	–	–
CAGAUAGGUGUGAGGAUAUAUCGUUAGCAAUGGCUAUAGAAGGCACAUGAGGAUCACCCAUGUGAGAUUGGCGU	21.3 nM	20.5 nM	–	–
GAGUAGAUCCGAGGAUAUACAAUCCGGAAACGGUACAUGAGGAUCACCCAUGUAGAAGGCGGAUCUACAGGUACUAAAGUACCA	6.24 nM	8.12 nM	–	–
UAAUGUGACAUGAGGAUCACCCAUGUAGACAUGGGAAGGUCGUAGGAUAUGCUGAUGAUUUUUUUGCAGAAGGACGUCAAGGAG	–	–	268 nM	138 nM
GUGGCUAGUGCAGGAUAUUAGCGCGUGUAGUGUUGAGAAGGGCACAUGAGGAUCACCCAUGUGAUCAAUCACUGUUAAGGUCGC	12.7 nM	25.3 nM	–	–
GUCUCGUGAGGAUAUCAUGAUUGACUUAAUUUAUUUUAGCGUGAGAAGGCACAUGAGGAUCACCCAUGUGAUUC	19.5 nM	21.3 nM	–	–
AAACAUGUCCGAGGAUAUCUGGAAACAUUUCCGAGAGAAGGCGGACAUGAGGAUCACCCAUGUCUCUCCUCAUCAAAUCCAAGU	8.44 nM	80.7 nM	–	–
GAUUCACAUGAGGAUCACCCAUGUGAGGAUAUCUAGGUGCGGAGGCUAAGACCUCCAGAGAGAAGGCACAUGGC	24.2 nM	36.8 nM	–	–
UUUUAACAUGAGGAUCACCCAUGUGAGGAUAUCGAAAUUUAUAUUUAUAUUAAUUAUACGAGAAGGCACAUUUU	79.2 nM	104 nM	–	–
AUUAAACAUGAGGAUCACCCAUGUCAACAAAGUCGAGGAUAUGGGCAUAUUAUCUAAUAACCAGAAGGCGAAUAAU	–	–	182 nM	45.9 nM
GUGUAGUCAGGAUAUACAUAGGAAGAGAAGAGAAGAUAAGUACAUGAGGAUCACCCAUGUAGAAGGGACAGUGU	30.6 nM	29.6 nM	–	–
AGUUAAUAUCGAGGAUAUGUCUAGACACAUGAGGAUCACCCAUGUAUGUGUAUAGAAGGCGAAAUUAAAAGCAUGUUACAUGCA	–	–	31.1 nM	19.5 nM
CCUCAGGCGGAGGAUAUCUAACAACAAUAACAAAGAGAAGGCCGCACAUGAGGAUCACCCAUGUGUAUGGGCCG	12.4 nM	22.8 nM	–	–
GGGUGAUCAGGAUAUACAGAAAUGCGAAAGCAUUUCUGUAAACAUGAGGAUCACCCAUGUAGAAGGAAACUUCA	17.9 nM	13.8 nM	–	–
GGAUGAGAAACUCAUCCUUAACGAACAUGAGGAUCACCCAUGUAGGAUAUGCUACUCAAAGAGUAGCAGAAGGACAUGUGCCUU	29.9 nM	264 nM	–	–
GAUUAACAUGAGGAUCACCCAUGUGAGGAUAUGGAAUGGCACAUUGUUUGAUUCCCGUCUAGAAGGCACAUCUU	44.5 nM	41.6 nM	–	–
GGUCCACAUGAGGAUCACCCAUGUUAGGAUAUCUCCCGCCUCCUCACUGGAGACGGACAGAGAAGGAACAUCAA	23.6 nM	74.7 nM	–	–
CAACCGUUGCAGAAGGUUAAAUAAAUUCUCUUCUUGUUUACAUGAGGAUCACCCAUGUUUUUGUUGAAGGAUAUGCAAGGGUUG	5.59 nM	5.79 nM	–	–
GUUAACGCAUGAGGAUAUGCUCGCAUUUCAAGAGCAGAAGGUAUGUCUAUAGACAUGAGGAUCACCCAUGUAUUUAUCAUUGAA	–	–	245 nM	39.6 nM
AUCAGCUCGUCAGGAUAUACGUCACUGCGUCAGCAGUGUGGUAAGAUCACAUGAGGAUCACCCAUGUAGAAGGGACGAGCUUAU	13.8 nM	260 nM	–	–
GCUCUAUGCUAGAAGGCGUGAAACAUGAGGAUCACCCAUGUCAAAGAAGUGAGGAUAUAGCAUAGAGCAAAAGUGCGAAAGCAC	–	–	16.9 nM	7.32 nM
CAAUUGGCACAGAAGGGUGACAUGAGGAUCACCCAUGUAGCGUGGCACUCAGGAGGAACCACGCCACAGGAUAUGUGCGGGCAC	–	–	65 nM	76.6 nM
